Data as given in ChEMBL document CHEMBL1772977, “Synthesis and biological evaluation of novel 4-benzylpiperazine ligands for sigma-1 receptor imaging” (Bioorg Med Chem, 2011).

Key:
[1] = molecular target: Sigma non-opioid intracellular receptor 1 (Rattus norvegicus, UniProt Q9R0C9); assay: Displacement of (+)-[3H]pentazocine from sigma 1 receptor in rat brain membranes by competitive binding assay; format: cell membranes
Procedure, shortened: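 Sigma-1 competition binding used rat brain membranes as receptor material with (+)-[3H]pentazocine as radioligand. Ki was derived by Cheng–Prusoff from at least three independent experiments, each in triplicate, and is reported as mean ± SD.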

[2] = Displacement of [3H]ditolylguanidine from sigma 2 receptor in rat liver membrane by competitive binding assay; format: cell membranes
Procedure, shortened: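 Sigma-2 competition binding used rat liver membranes with [3H]ditolylguanidine as radioligand. 10 µM dextrallorphan was present to mask sigma-1 sites. Ki was derived by Cheng–Prusoff from at least three independent experiments, each in triplicate, and is reported as mean ± SD.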

Sigma non-opioid intracellular receptor 1, sequence (Q9R0C9 whole entry): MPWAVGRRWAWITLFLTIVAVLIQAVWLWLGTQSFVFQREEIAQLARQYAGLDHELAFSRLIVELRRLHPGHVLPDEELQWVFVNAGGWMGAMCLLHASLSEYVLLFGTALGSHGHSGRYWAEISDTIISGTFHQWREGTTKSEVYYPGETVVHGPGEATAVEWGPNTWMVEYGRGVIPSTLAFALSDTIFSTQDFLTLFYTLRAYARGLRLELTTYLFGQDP

Row | SMILES | Ki [1] | Ki [2]
1 | Ic1ccc(CN2CCN(Cc3ccc4c(c3)OCO4)CC2)cc1 | 0.0008 µM | 0.0611 µM
2 | O=[N+]([O-])c1ccc(CN2CCN(Cc3ccc4c(c3)OCO4)CC2)cc1 | 0.00043 µM | 0.0405 µM
